Experimental data taken from ChEMBL document CHEMBL1142518, “Potential nicotinic acetylcholine receptor ligands from 2,4-methanoproline derivatives” (J Med Chem, 2008).
The source made the active and inactive calls. No cut-off for these calls is given here.

Columns and labels:
[1] = target: Neuronal acetylcholine receptor; alpha3/beta4 (Homo sapiens) (UniProt P30926+P32297); assay: Binding affinity to human nAChR-alpha-3-beta-4 in HEK293 cells; assay type: cell-based
Method in brief: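 Scintillation proximity assay on membranes from HEK-293 cells expressing cloned human α3β4 nAChR. [3H]epibatidine 2 nM, WGA-coated PVT beads 1.5 mg/well, 30 µg membrane protein/well, in 50 mM Tris-HCl, 150 mM NaCl, 5 mM KCl, pH 7.4. Nonspecific binding defined with 10 µM epibatidine. Equilibrated 2-4 h at room temperature, then scintillation counted. IC50 from 4-parameter logistic fit, converted to Ki by Cheng-Prusoff.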

[2] = target: Neuronal acetylcholine receptor; alpha4/beta2 (Homo sapiens) (UniProt P17787+P43681); assay: Binding affinity to human nAChR-alpha-4-beta-2 in HEK293 cells; assay type: cell-based
Method in brief: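 Cloned human α4β2 nAChR in HEK-293 cell membranes, tested by SPA radioligand binding. Used [3H]epibatidine 1 nM, WGA-coated PVT beads 1 mg/well and 30 µg membrane protein/well, in Tris-HCl buffer (50 mM, 150 mM NaCl, 5 mM KCl, pH 7.4). Nonspecific binding defined with 10 µM epibatidine. Incubated 2-4 h at room temperature and read by scintillation counting. 4-parameter logistic IC50 converted to Ki by Cheng-Prusoff.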

Row | Compound | Activity [1] | Activity [2]
1 | Cc1cc(C23CC(CN2)C3)on1 | inactive | inactive
2 | Cc1cc(/C=C/C23CC(CN2)C3)on1 | inactive | inactive
3 | c1cncc(OCC23CC(CN2)C3)c1 | inactive | inactive
4 | Cc1cc(CCC23CC(CN2)C3)on1 | inactive | inactive
5 | c1ccc(OCC23CC(CN2)C3)cc1 | inactive | inactive
6 | Clc1ccc(OCC23CC(CN2)C3)cn1 | inactive | inactive
